Test results reported in ChEMBL document CHEMBL3120088, “Discovery of selective small molecule type III phosphatidylinositol 4-kinase alpha (PI4KIIIα) inhibitors as anti hepatitis C (HCV) agents” (J Med Chem, 2014).

What was measured:
[1] = Inhibition of PI3Kalpha (1 to 1068)/6xHis-tagged p85 (1 to 724) (unknown origin) using diC8-PIP2 as substrate preincubated for 30 mins followed by substrate addition measured after 45 to 60 mins; design: species or system Homo sapiens
[2] = target: Phosphatidylinositol 4,5-bisphosphate 3-kinase catalytic subunit gamma isoform (Homo sapiens, UniProt P48736)
Rattus norvegicus [3] = experiment: Half life in Sprague-Dawley rat at 1 mg/kg, iv; assay type: ADME, organism-based; design: dose 1 mg/kg, route intravenous; conditions: in vivo
Outline: (§1)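 Rats were given a single dose of compound formulated in DMSO/cyclodextrin, either intravenously at 1 mg/kg or orally at 5 mg/kg. Each parameter comes from the matching route arm. Dose-normalized AUC is expressed as h kg ng mL⁻¹ mg⁻¹.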

[4] = Inhibition of PI3Kbeta (1 to 1070)/6xHis-tagged p85 (1 to 724) (unknown origin) using diC8-PIP2 as substrate preincubated for 30 mins followed by substrate addition measured after 45 to 60 mins; design: species or system Homo sapiens
Hepatitis C virus [5] = experiment: Antiviral activity against Hepatitis C virus genotype 2a expressed in human Huh-7 Lunet cells after 48 hrs by luciferase reporter gene assay; assay type: functional, organism-based, Hepacivirus hominis; conditions: huh-7
[6] = target: Phosphatidylinositol 4-kinase alpha (Homo sapiens, UniProt P42356); experiment: Inhibition of GST-tagged PI4K-alpha (1 to 2044) (unknown origin) using D-myo-phosphatidylinositol as substrate preincubated for 30 mins followed by substrate addition measured after 180 mins by luminescence assay
[7] = Clearance in Sprague-Dawley rat at 1 mg/kg, iv; assay type: ADME, organism-based; design: dose 1 mg/kg, route intravenous; conditions: in vivo; outline: as §1
[8] = (§2) Half life in Sprague-Dawley rat at 5 mg/kg, po; assay type: ADME, organism-based; design: dose 5 mg/kg, route oral; conditions: Sprague-Dawley, in vivo; outline: as §1
Rattus norvegicus [9] = experiment: Dose normalized AUC in Sprague-Dawley rat at 5 mg/kg, po; assay type: ADME, organism-based; design: dose 5 mg/kg, route oral; conditions: in vivo; outline: as §1
[10] = Thermodynamic stability of the compound in DMSO assessed as interconversion at 80 degC after 6 days; assay type: physicochemical; conditions: 144 h
Rattus norvegicus [11] = experiment: Cmax in Sprague-Dawley rat at 5 mg/kg, po; assay type: ADME, organism-based; design: dose 5 mg/kg, route oral; conditions: in vivo; outline: as §1
[12] = (§3) Tmax in Sprague-Dawley rat at 5 mg/kg, po; assay type: ADME, organism-based; design: dose 5 mg/kg, route oral; conditions: Sprague-Dawley, in vivo; outline: as §1
[13] = Inhibition of 6xHis-tagged PI4K-beta (13 to 828) 316 to 330 deletion mutant (unknown origin) using D-myo-phosphatidylinositol as substrate preincubated for 30 mins followed by substrate addition measured after 180 mins by luminescence assay; design: species or system Homo sapiens
[14] = Inhibition of PI3Kdelta (1 to 1044)/6xHis-tagged p85 (1 to 724) (unknown origin) using diC8-PIP2 as substrate preincubated for 30 mins followed by substrate addition measured after 45 to 60 mins; design: species or system Homo sapiens
[15] = (§4) Oral bioavailability in Sprague-Dawley rat at 5 mg/kg; assay type: ADME, organism-based; conditions: Sprague-Dawley, in vivo; outline: as §1
Hepatitis C virus [16] = experiment: Antiviral activity against Hepatitis C virus genotype 1a expressed in ET cells after 48 hrs by luciferase reporter gene assay; assay type: functional, organism-based, Hepacivirus hominis, subtype 1a; conditions: et
Rattus norvegicus [17] = experiment: Dose normalized AUC in Sprague-Dawley rat at 1 mg/kg, iv; assay type: ADME, organism-based; design: dose 1 mg/kg, route intravenous; conditions: in vivo; outline: as §1
[18] = (§5) Volume of distribution at steady state in Sprague-Dawley rat at 1 mg/kg, iv; assay type: ADME, organism-based; design: dose 1 mg/kg, route intravenous; conditions: Sprague-Dawley, in vivo, read-out: Vdss; outline: as §1
[19] = Thermodynamic stability of the compound in DMSO assessed as decomposition at 80 degC after 6 days; assay type: physicochemical; conditions: 144 h
Hepatitis C virus [20] = experiment: Antiviral activity against Hepatitis C virus genotype 1b expressed in ET cells after 48 hrs by luciferase reporter gene assay; assay type: functional, organism-based, Hepacivirus hominis; conditions: et
Mus musculus [21] = experiment: Toxicity in mouse assessed as mortality at 40 mg/kg/day; assay type: organism-based; conditions: in vivo
Outline: (§6)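 Mouse repeat-dose toxicity study: 40 mg/kg/day given daily for 14 days. Endpoints were morbidity, mortality, test-article-related changes in stomach, thymus and spleen, and clinical pathology parameters.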

Rattus norvegicus [22] = experiment: as §2; assay type: ADME, organism-based; design: dose 5 mg/kg, route oral; conditions: in vivo; outline: as §1
Rattus norvegicus [23] = experiment: as §3; assay type: ADME, organism-based; design: dose 5 mg/kg, route oral; conditions: in vivo; outline: as §1
Rattus norvegicus [24] = experiment: as §4; assay type: ADME, organism-based; conditions: in vivo; outline: as §1
[25] = Toxicity in mouse after 14 days; assay type: organism-based; conditions: in vivo; outline: as §6
Mus musculus [26] = experiment: Toxicity in mouse assessed as morbidity at 40 mg/kg/day; assay type: organism-based; conditions: in vivo; outline: as §6
Mus musculus [27] = experiment: Toxicity in mouse assessed as pathological changes in spleen at 40 mg/kg/day; assay type: organism-based; conditions: in vivo; outline: as §6
Mus musculus [28] = experiment: Toxicity in mouse assessed as pathological changes in thymus at 40 mg/kg/day; assay type: organism-based; conditions: in vivo; outline: as §6
Mus musculus [29] = experiment: Toxicity in mouse assessed as pathological changes in stomach at 40 mg/kg/day; assay type: organism-based; conditions: in vivo; outline: as §6
Rattus norvegicus [30] = experiment: as §5; assay type: ADME, organism-based; design: dose 1 mg/kg, route intravenous; conditions: in vivo; outline: as §1

Phosphatidylinositol 4-kinase alpha, sequence (P42356 whole entry): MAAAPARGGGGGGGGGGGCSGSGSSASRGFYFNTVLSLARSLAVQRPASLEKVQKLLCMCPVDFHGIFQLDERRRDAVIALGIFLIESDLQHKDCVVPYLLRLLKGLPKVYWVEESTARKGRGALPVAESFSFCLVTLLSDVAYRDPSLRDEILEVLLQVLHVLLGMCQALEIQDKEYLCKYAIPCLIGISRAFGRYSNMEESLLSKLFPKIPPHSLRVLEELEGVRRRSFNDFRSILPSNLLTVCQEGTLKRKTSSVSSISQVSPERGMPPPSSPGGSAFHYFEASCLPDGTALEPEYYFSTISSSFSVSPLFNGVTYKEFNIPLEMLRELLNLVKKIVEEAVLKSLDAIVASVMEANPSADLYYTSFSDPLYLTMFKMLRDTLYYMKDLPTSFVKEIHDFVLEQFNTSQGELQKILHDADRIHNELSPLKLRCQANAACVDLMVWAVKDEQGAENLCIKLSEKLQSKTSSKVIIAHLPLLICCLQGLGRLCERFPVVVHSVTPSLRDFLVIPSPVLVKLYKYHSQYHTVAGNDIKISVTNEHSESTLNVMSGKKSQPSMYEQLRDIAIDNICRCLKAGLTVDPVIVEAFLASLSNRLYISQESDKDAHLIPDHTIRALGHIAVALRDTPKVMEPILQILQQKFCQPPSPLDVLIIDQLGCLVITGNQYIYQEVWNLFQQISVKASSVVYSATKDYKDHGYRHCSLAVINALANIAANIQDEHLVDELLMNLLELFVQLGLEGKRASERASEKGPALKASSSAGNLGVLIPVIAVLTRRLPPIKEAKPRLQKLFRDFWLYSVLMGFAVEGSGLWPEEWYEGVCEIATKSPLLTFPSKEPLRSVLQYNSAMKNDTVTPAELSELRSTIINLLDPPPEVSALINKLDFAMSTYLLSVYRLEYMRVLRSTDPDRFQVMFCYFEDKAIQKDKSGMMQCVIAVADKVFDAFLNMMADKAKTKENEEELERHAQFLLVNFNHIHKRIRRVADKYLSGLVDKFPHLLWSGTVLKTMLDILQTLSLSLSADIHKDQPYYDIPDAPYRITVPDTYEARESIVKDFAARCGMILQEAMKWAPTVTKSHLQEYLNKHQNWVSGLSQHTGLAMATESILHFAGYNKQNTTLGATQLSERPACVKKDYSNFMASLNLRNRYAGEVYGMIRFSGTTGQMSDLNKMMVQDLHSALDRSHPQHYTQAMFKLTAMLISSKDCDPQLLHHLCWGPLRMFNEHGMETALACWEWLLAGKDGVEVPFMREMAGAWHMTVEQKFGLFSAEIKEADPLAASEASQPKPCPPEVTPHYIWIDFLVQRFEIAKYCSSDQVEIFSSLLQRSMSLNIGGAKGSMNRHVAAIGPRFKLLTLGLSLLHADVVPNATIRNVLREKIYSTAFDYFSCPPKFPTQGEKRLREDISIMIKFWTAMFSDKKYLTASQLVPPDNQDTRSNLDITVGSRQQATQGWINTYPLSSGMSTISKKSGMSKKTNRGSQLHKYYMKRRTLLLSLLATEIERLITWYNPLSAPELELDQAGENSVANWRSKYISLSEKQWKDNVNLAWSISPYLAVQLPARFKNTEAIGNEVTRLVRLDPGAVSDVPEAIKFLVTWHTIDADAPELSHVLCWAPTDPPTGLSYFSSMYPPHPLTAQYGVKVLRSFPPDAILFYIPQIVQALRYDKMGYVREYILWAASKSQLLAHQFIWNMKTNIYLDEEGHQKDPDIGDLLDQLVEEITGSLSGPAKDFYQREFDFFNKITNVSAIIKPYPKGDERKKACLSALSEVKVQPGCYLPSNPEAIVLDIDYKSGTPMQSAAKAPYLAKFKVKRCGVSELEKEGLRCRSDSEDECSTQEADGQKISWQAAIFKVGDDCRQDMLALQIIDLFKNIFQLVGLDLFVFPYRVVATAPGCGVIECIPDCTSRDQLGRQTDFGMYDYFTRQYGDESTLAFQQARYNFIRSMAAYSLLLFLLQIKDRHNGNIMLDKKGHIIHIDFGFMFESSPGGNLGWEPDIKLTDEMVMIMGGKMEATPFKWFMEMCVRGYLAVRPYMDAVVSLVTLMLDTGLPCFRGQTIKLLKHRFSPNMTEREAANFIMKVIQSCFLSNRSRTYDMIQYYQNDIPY
Phosphatidylinositol 4,5-bisphosphate 3-kinase catalytic subunit gamma isoform, sequence (P48736 whole entry, canonical isoform): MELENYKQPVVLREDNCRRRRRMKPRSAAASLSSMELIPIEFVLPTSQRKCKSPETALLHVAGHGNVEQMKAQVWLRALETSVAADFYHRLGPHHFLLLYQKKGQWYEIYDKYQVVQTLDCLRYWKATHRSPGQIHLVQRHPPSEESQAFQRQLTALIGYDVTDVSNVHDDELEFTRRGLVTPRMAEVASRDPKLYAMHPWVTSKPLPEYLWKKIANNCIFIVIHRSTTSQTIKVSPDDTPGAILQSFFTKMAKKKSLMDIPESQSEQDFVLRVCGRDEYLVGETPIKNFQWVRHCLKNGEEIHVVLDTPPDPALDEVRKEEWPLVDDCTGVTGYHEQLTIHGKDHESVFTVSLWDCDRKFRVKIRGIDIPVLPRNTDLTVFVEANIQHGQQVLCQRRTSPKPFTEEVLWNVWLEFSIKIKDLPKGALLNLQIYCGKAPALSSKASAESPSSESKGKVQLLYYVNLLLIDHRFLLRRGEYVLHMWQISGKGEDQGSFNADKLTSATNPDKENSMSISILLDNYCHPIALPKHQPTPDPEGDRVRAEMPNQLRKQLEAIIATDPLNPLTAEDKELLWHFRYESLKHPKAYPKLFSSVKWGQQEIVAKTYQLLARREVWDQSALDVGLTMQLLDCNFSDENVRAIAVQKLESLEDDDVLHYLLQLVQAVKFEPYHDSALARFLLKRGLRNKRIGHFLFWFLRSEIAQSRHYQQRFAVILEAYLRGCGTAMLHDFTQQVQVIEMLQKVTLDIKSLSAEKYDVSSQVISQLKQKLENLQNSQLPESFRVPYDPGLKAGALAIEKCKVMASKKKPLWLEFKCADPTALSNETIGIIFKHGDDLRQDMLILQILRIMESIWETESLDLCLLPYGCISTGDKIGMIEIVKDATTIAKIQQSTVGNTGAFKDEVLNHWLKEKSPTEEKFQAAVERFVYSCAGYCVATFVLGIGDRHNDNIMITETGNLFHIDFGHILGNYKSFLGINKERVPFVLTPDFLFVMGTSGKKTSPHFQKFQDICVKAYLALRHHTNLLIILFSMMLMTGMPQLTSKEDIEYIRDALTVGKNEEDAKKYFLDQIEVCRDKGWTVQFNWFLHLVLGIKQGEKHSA

SMILES	pIC50 [1]	IC50 [2]	t1/2 (Rattus norvegicus [3])	pIC50 [4]	pIC50 (Hepatitis C virus [5])	IC50 [6]	AUC/dose (Rattus norvegicus [9])	Cmax (Rattus norvegicus [11])	pIC50 [13]	pIC50 [14]	pIC50 (Hepatitis C virus [16])	AUC/dose (Rattus norvegicus [17])	pIC50 (Hepatitis C virus [20])	further results
COc1ncc(-c2ccc3nc(N)n(-c4ccccc4C(F)(F)F)c(=O)c3c2)cc1S(=O)(=O)Nc1ccc(F)cc1F (atropisomer aR)	5.5	3160 nM	3.5 h	4.8	7.1	126 nM	9985 kg·ng·h/mL/mg	4429 ng/mL	5.3	5	6.9	7113 kg·ng·h/mL/mg	7.8	clearance [7]: 2.5 mL/min/kg; half-life [8]: 2.7 h; Stability [10]: Stable; Tmax [12]: 3 h; bioavailability [15]: > 100%; Vd [18]: 0.55 L/kg; Stability [19]: Stable
COc1ncc(-c2ccc3nc(N)n(-c4ccccc4C(F)(F)F)c(=O)c3c2)cc1S(=O)(=O)Nc1ccc(F)cc1F (atropisomer aS)	5.6	2510 nM	1.3 h	5.1	7.9	5.01 nM	3626 kg·ng·h/mL/mg	1556 ng/mL	6	5.6	7.9	3695 kg·ng·h/mL/mg	8.6	Activity (Mus musculus [21]): Toxic; t1/2 (Rattus norvegicus [22]): 4 h; Tmax (Rattus norvegicus [23]): 4.25 h; F (Rattus norvegicus [24]): 98%; MTD at 336 h [25]: 50 mg/kg; Activity (Mus musculus [26]): Toxic; Activity (Mus musculus [27]): Toxic; Activity (Mus musculus [28]): Toxic; Activity (Mus musculus [29]): Toxic; Vdss (Rattus norvegicus [30]): 0.34 L/kg
